Experimental data taken from PMC5655776 (Journal of Clinical Pharmacology, 2017).
Like-named read-outs stand apart in the source and are kept apart here. Each block holds one compound with its values, some of them ahead of it.

What was measured:
[1] = assay type: in vivo, human; conditions: for MRAUCinf (metabolite‐to‐parent ratio for AUC): corrected for molecular weight, geometric mean (geometric %CV)
[2] = major circulating metabolites of ertugliflozin; cited from earlier work
[3] = Urinary excretion and renal clearance of ertugliflozin and metabolites; assay type: in vivo, human; conditions: subjects with normal renal function
[4] = test system: urinary glucose excretion; experiment: Change from baseline in 24-hour urinary glucose excretion; assay type: in vivo, human; conditions: for Change from baseline to day 1 in 24‐hour urinary glucose excretion, geometric mean / Change from baseline to day 1 in 24‐hour urinary glucose excretion, mean (SD) / Change from baseline to day 1 in 24‐hour urinary glucose excretion, median: 15 mg single oral dose
In short: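 Single oral 15 mg dose given as three 5-mg tablets after a 4-hour fast. Baseline urine was collected on day –2 (–48 to –24 h) and post-dose urine in 0‑4, 4‑8, 8‑12 and 12‑24 h intervals, with glucose measured centrally. 24-h UGE is the sum of the intervals. Log-transformed change was compared by 1-way ANOVA against T2DM with normal renal function, without plasma glucose correction. eGFR bands: mild 60‑89, moderate 30‑59 mL/min.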

[5] = test system: SGLT2‐mediated glucose transport; experiment: 24-hour inhibition of glucose reabsorption; assay type: in vivo, human; conditions: day 1
[6] = test system: T2DM and healthy subjects; experiment: Safety and tolerability of a single 15-mg dose; assay type: in vivo, human
In short: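 Open-label, nonrandomized single oral 15 mg dose (three 5-mg tablets) after a 4-hour fast. Usual antihyperglycemic agents were given 4 h post-dose. AEs were recorded throughout and coded with MedDRA 17.1. ECGs were taken at screening, predose and day 5. Sitting and supine/standing blood pressure and pulse were taken predose and at 1, 2, 4 and 96 h post-dose.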

[7] = cited from earlier work
[8] = as high as 300 mg (single dose), 100 mg once daily (up to 14 days), 25 mg once daily (up to 12 weeks); ref data on file, 9, 10; cited from earlier work
[9] = T2DM, moderate renal impairment
[10] = single 15‐mg dose, all renal function groups

- median tmax range of metabolites ([1]; after ertugliflozin 15 mg, across all groups): 2 to 4 h
- MRAUCinf (metabolite‐to‐parent ratio for AUC) ([1]; T2DM, mild renal impairment): 0.98 (45)
- MRAUCinf (metabolite‐to‐parent ratio for AUC) [1, 9]: 1.26 (52)
- MRAUCinf (metabolite‐to‐parent ratio for AUC) ([1]; T2DM, normal renal function): 0.93 (39)
- MRAUCinf (metabolite‐to‐parent ratio for AUC) ([1]; T2DM, severe renal impairment): 1.03 (37)
- MRAUCinf (metabolite‐to‐parent ratio for AUC) ([1]; healthy, normal renal function): 0.64 (29)
Structure (SMILES): CCOc1ccc(Cc2cc([C@]34OC[C@](CO)(O3)[C@@H](O)[C@H](O[C@@H]3O[C@H](C(=O)O)[C@@H](O)[C@H](O)[C@H]3O)[C@H]4O)ccc2Cl)cc1 [PF‐06481944, 3‐O‐β‐glucuronide]
- pharmacological activity of metabolite [2]: pharmacologically inactive

Structure (SMILES): CCOc1ccc(Cc2cc([C@]34OC[C@](CO)(O3)[C@@H](O)[C@H](O)[C@H]4O)ccc2Cl)cc1 [ertugliflozin, Ertugliflozin]
- Tmax ([1]; human, plasma, po, 15 mg, median tmax, 15 mg single oral dose, across all groups): 1 to 1.51 h
- predicted mean (90%CI) AUC from log‐linear regression vs BSA‐unnormalized eGFR ([1]; mild renal impairment (eGFR = 75 mL/min)): 1585 (1461‐1719) ng·h/mL
- predicted mean (90%CI) AUC from log‐linear regression vs BSA‐unnormalized eGFR ([1]; moderate renal impairment (eGFR = 45 mL/min)): 1875 (1698‐2071) ng·h/mL
- predicted mean (90%CI) AUC from log‐linear regression vs BSA‐unnormalized eGFR ([1]; normal renal function (eGFR = 105 mL/min)): 1340 (1194‐1503) ng·h/mL
- predicted mean (90%CI) AUC from log‐linear regression vs BSA‐unnormalized eGFR ([1]; severe renal impairment (eGFR = 15 mL/min)): 2219 (1907‐2581) ng·h/mL
- Ae96% [3]: approximately 1%
- Change from baseline to day 1 in 24‐hour urinary glucose excretion, geometric mean ([4]; T2DM, mild renal impairment): 35.98 g
- Change from baseline to day 1 in 24‐hour urinary glucose excretion, mean (SD) ([4]; T2DM, mild renal impairment): 48.67 (37.72) g
- Change from baseline to day 1 in 24‐hour urinary glucose excretion, median ([4]; T2DM, mild renal impairment): 36.4 g
- Change from baseline to day 1 in 24‐hour urinary glucose excretion, geometric mean [4, 9]: 27.55 g
- Change from baseline to day 1 in 24‐hour urinary glucose excretion, mean (SD) [4, 9]: 32.64 (21.32) g
- Change from baseline to day 1 in 24‐hour urinary glucose excretion, median [4, 9]: 28.8 g
- Change from baseline to day 1 in 24‐hour urinary glucose excretion, geometric mean ([4]; T2DM, normal renal function): 72.31 g
- Change from baseline to day 1 in 24‐hour urinary glucose excretion, mean (SD) ([4]; T2DM, normal renal function): 75.12 (24.36) g
- Change from baseline to day 1 in 24‐hour urinary glucose excretion, median ([4]; T2DM, normal renal function): 68.1 g
- Change from baseline to day 1 in 24‐hour urinary glucose excretion, geometric mean ([4]; T2DM, severe renal impairment): 10.09 g
- Change from baseline to day 1 in 24‐hour urinary glucose excretion, mean (SD) ([4]; T2DM, severe renal impairment): 11.29 (5.81) g
- Change from baseline to day 1 in 24‐hour urinary glucose excretion, median ([4]; T2DM, severe renal impairment): 10.3 g
- Change from baseline to day 1 in 24‐hour urinary glucose excretion, geometric mean ([4]; healthy, normal renal function): 46.33 g
- Change from baseline to day 1 in 24‐hour urinary glucose excretion, mean (SD) ([4]; healthy, normal renal function): 48.16 (14.04) g
- Change from baseline to day 1 in 24‐hour urinary glucose excretion, median ([4]; healthy, normal renal function): 45.8 g
- change from baseline in 24‐hour UGE, 1‐way ANOVA ([4]; T2DM, mild renal impairment): 36.0 g
- change from baseline in 24‐hour UGE, 1‐way ANOVA [4, 9]: 27.6 g
- change from baseline in 24‐hour UGE, 1‐way ANOVA ([4]; T2DM, normal renal function): 72.3 g
- change from baseline in 24‐hour UGE, 1‐way ANOVA ([4]; T2DM, severe renal impairment): 10.1 g
- geometric mean change from baseline in 24‐hour percentage inhibition of glucose reabsorption ([5]; T2DM, mild renal impairment): 25.58%
- geometric mean change from baseline in 24‐hour percentage inhibition of glucose reabsorption [5, 9]: 28.84%
- geometric mean change from baseline in 24‐hour percentage inhibition of glucose reabsorption ([5]; T2DM, normal renal function): 33.34%
- geometric mean change from baseline in 24‐hour percentage inhibition of glucose reabsorption ([5]; T2DM, severe renal impairment): 24.25%
- geometric mean change from baseline in 24‐hour percentage inhibition of glucose reabsorption ([5]; healthy subjects): 29.19%
- subjects experiencing hypoglycemia ([6]; T2DM mild renal impairment group, receiving glyburide): 1 subject
- subjects experiencing hypoglycemia ([6]; T2DM severe renal impairment group, receiving long‐acting insulin): 2 subjects
- subjects experiencing hypoglycemia ([6]; all groups (n = 36)): 3 subjects
- intensity of AEs ([6]; single 15‐mg dose, all AEs): mild
- deaths, serious AEs, severe AEs, discontinuations due to AEs [6, 10]: no deaths, serious AEs, severe AEs, or temporary or permanent discontinuations due to AEs
- laboratory findings, vital signs, ECG findings [6, 10]: no abnormal laboratory findings or changes in vital signs (including postural changes) or ECG findings of clinical significance
- tolerability [6, 10]: well tolerated
- Urinary excretion of unchanged drug, share of elimination ([7]; human absorption, distribution, metabolism, and excretion studies): 1.5%
- median time to maximum concentration (tmax) ([7]; oral administration, fasted state, ref data on file, 15, 16): approximately 1 hour
- terminal elimination half‐life (t1/2) ([7]; oral administration, ref data on file, 15, 16): approximately 17 hours
- dose proportionality in exposure (AUC and Cmax) ([7]; over the range of 0.5 to 300 mg, ref data on file, 15, 16): dose proportionality
- tolerability of higher oral doses [8]: well tolerated
